Data set [1] in a line: Induction of singlet oxygen production assessed as appearance of ergosterol acetate epidioxide at 10 uM after 10 mW/cm'2 irradiation for 30 mins by TLC. The data set is classed as physicochemical. The conditions noted are these: 0.5 h.
Data set [2] in a line: Octanol-water partition coefficient, log P at 300 uM by absorption spectroscopy. Type of data set: physicochemical. The procedure, abridged: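 1-Octanol/water partitioning at 25 °C using equal volumes of water and 1-octanol. Dye solution at 300 µM was vortexed and centrifuged. Aliquots of each phase were diluted separately into MeOH, and dye concentration was read by absorption spectroscopy. log P = log([dye]octanol/[dye]water).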

Data set [3] is described as follows: Photostability assessed as residual absorbance at 2.5 mW/cm'2 irradiation for 15 mins by photobleaching test. The data set is classed as physicochemical. The conditions noted are these: read-out: Stability. The procedure, abridged: (§1)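 Solutions were irradiated with white light at fluence 2.5 mW/cm2. Absorbance was measured at the Soret band maximum and reported as % residual absorbance versus irradiation time.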

Data set [4] is described as follows: Photostability assessed as residual absorbance at 2.5 mW/cm'2 irradiation for 30 mins by photobleaching test. Type of data set: physicochemical. The settings on record: read-out: Stability. The procedure, abridged: as §1
Another data set deals with MCF7. The data set can be described thus: Photocytotoxicity against human MCF7 cells preincubated for 24 hrs in dark followed by illumination at 5.5 x 10^-2 mW/cm'2 light measured after 24 hrs post illumination by MTT assay. Type of data set: functional, cell-based.
The nature of data set [5]: Photostability assessed as residual absorbance at 2.5 mW/cm'2 irradiation for 45 mins by photobleaching test. Type of data set: physicochemical. The settings on record: read-out: Stability. The procedure, abridged:
as §1

A short description of data set [6]: Photostability assessed as residual absorbance at 2.5 mW/cm'2 irradiation for 60 mins by photobleaching test. Type of data set: physicochemical. The settings on record: read-out: Stability. The procedure, abridged: as §1
The test system of a further data set is HaCaT. The data set can be described thus: Photocytotoxicity against human HaCaT cells preincubated for 24 hrs in dark followed by illumination at 5.5 x 10^-2 mW/cm'2 light measured after 24 hrs post illumination by MTT assay. Type of data set: functional, cell-based.
Where [7] appears, read: Homo sapiens, MCF7, read-out: IC50.
Where [8] appears, read: Homo sapiens, HaCaT, read-out: IC50.

Converted amounts (≈) assume the structure as drawn.

For `O=C([O-])c1c(Cl)c(Cl)c(Cl)c(Cl)c1-c1c2cc(I)c(=O)c(I)c-2oc2c(I)c([O-])c(I)cc12.[K+].[K+]`, in data set [1], the result was Active.
Same read-out and setting: in the case of `NCCOCCOCCNC(=O)c1ccc(-c2c3nc(c(-c4ccc(C(=O)NCCOCCOCCN)cc4)c4[nH]c(c(-c5ccc(C(=O)NCCOCCOCCN)cc5)c5nc(c(-c6ccc(C(=O)NCCOCCOCCN)cc6)c6[nH]c2c2ccccc62)-c2ccccc2-5)c2ccccc42)-c2ccccc2-3)cc1` it was “Active”.
`NCCCCN(CCCN)CCCCNC(=O)c1ccc(-c2c3nc(c(-c4ccc(C(=O)NCCCCN(CCCN)CCCCN)cc4)c4[nH]c(c(-c5ccc(C(=O)NCCCCN(CCCN)CCCCN)cc5)c5nc(c(-c6ccc(C(=O)NCCCCN(CCCN)CCCCN)cc6)c6[nH]c2c2ccccc62)-c2ccccc2-5)c2ccccc42)-c2ccccc2-3)cc1` gave a logP at 300 µM in data set [2] of -0.21. Besides, the remaining at 0.25 h in data set [3] amounted to 100%. Further, in data set [1], the outcome was Active. In addition, the remaining at 0.5 h in data set [4] worked out at 99%. The figures for the IC50 in the data set on MCF7 (setting [7]) and in the data set on HaCaT (setting [8]) were 7.28 µg/mL (≈ 4.08 µM) and 3.42 µg/mL (≈ 1.92 µM), respectively. For the same molecule, the remaining at 0.75 h in data set [5] came to 97%. For the same molecule, the remaining at 1 h in data set [6] worked out at 96%.
`NCCCNCCCCN(CCCN)CCCCNC(=O)c1ccc(-c2c3nc(c(-c4ccc(C(=O)NCCCCN(CCCN)CCCCNCCCN)cc4)c4[nH]c(c(-c5ccc(C(=O)NCCCCN(CCCN)CCCCNCCCN)cc5)c5nc(c(-c6ccc(C(=O)NCCCCN(CCCN)CCCCNCCCN)cc6)c6[nH]c2c2ccccc62)-c2ccccc2-5)c2ccccc42)-c2ccccc2-3)cc1` showed a logP at 300 µM in data set [2] of -0.47. In addition, the remaining at 0.25 h in data set [3] was 100%. Besides, the outcome in data set [1] was Active. Besides, the remaining at 0.5 h in data set [4] was 100%. The IC50 result in the data set on MCF7 (mcf7) and in the data set on HaCaT (hacat) was “Not Active” throughout. In data set [5], the remaining at 0.75 h stood at 99%. Moreover, in data set [6], the remaining at 1 h stood at 97%.
Regarding `CC(C)(C)OC(=O)NCCOCCOCCNC(=O)c1ccc(-c2c3nc(c(-c4ccc(C(=O)NCCOCCOCCNC(=O)OC(C)(C)C)cc4)c4[nH]c(c(-c5ccc(C(=O)NCCOCCOCCNC(=O)OC(C)(C)C)cc5)c5nc(c(-c6ccc(C(=O)NCCOCCOCCNC(=O)OC(C)(C)C)cc6)c6[nH]c2c2ccccc62)-c2ccccc2-5)c2ccccc42)-c2ccccc2-3)cc1`, in data set [1], the outcome was Active.
For the molecule `CC(C)(C)OC(=O)NCCCN(CCCCNC(=O)c1ccc(-c2c3nc(c(-c4ccc(C(=O)NCCCCN(CCCCN(CCCNC(=O)OC(C)(C)C)C(=O)OC(C)(C)C)CCCNC(=O)OC(C)(C)C)cc4)c4[nH]c(c(-c5ccc(C(=O)NCCCCN(CCCCN(CCCNC(=O)OC(C)(C)C)C(=O)OC(C)(C)C)CCCNC(=O)OC(C)(C)C)cc5)c5nc(c(-c6ccc(C(=O)NCCCCN(CCCCN(CCCNC(=O)OC(C)(C)C)C(=O)OC(C)(C)C)CCCNC(=O)OC(C)(C)C)cc6)c6[nH]c2c2ccccc62)-c2ccccc2-5)c2ccccc42)-c2ccccc2-3)cc1)CCCCN(CCCNC(=O)OC(C)(C)C)C(=O)OC(C)(C)C`, the outcome in data set [1] was Active.
On to `CC(C)(C)OC(=O)NCCCCN(CCCCNC(=O)c1ccc(-c2c3nc(c(-c4ccc(C(=O)NCCCCN(CCCCNC(=O)OC(C)(C)C)CCCNC(=O)OC(C)(C)C)cc4)c4[nH]c(c(-c5ccc(C(=O)NCCCCN(CCCCNC(=O)OC(C)(C)C)CCCNC(=O)OC(C)(C)C)cc5)c5nc(c(-c6ccc(C(=O)NCCCCN(CCCCNC(=O)OC(C)(C)C)CCCNC(=O)OC(C)(C)C)cc6)c6[nH]c2c2ccccc62)-c2ccccc2-5)c2ccccc42)-c2ccccc2-3)cc1)CCCNC(=O)OC(C)(C)C`, for which the result in data set [1] was Active.
Same read-out and setting: in the case of `CC(=O)OC[C@H]1O[C@H](OCC(=O)NCOCCOCCNC(=O)c2ccc(-c3c4nc(c(-c5ccc(C(=O)NCCOCCOCNC(=O)CO[C@H]6O[C@H](COC(C)=O)[C@@H](OC(C)=O)[C@H](OC(C)=O)[C@H]6O)cc5)c5[nH]c(c(-c6ccc(C(=O)NCCOCCOCNC(=O)CO[C@H]7O[C@H](COC(C)=O)[C@@H](OC(C)=O)[C@H](OC(C)=O)[C@H]7O)cc6)c6nc(c(-c7ccc(C(=O)NCCOCCOCNC(=O)CO[C@H]8O[C@H](COC(C)=O)[C@@H](OC(C)=O)[C@H](OC(C)=O)[C@H]8O)cc7)c7[nH]c3c3ccccc73)-c3ccccc3-6)c3ccccc53)-c3ccccc3-4)cc2)[C@H](O)[C@@H](OC(C)=O)[C@@H]1OC(C)=O` it was “Active”.
`OC[C@H]1O[C@@H](Oc2ccc(-c3c4nc(c(-c5ccc(O[C@@H]6O[C@H](CO)[C@@H](O)[C@H](O)[C@H]6O)cc5)c5[nH]c(c(-c6ccc(O[C@@H]7O[C@H](CO)[C@@H](O)[C@H](O)[C@H]7O)cc6)c6nc(c(-c7ccc(O[C@@H]8O[C@H](CO)[C@@H](O)[C@H](O)[C@H]8O)cc7)c7[nH]c3c3ccccc73)-c3ccccc3-6)c3ccccc53)-c3ccccc3-4)cc2)[C@H](O)[C@@H](O)[C@@H]1O` displayed a logP at 300 µM in data set [2] of 0.18. Besides, the remaining at 0.25 h in data set [3] was found to be 100%. Besides, in data set [1], the outcome was Active. The remaining at 0.5 h in data set [4] came out at 99%. Further, the IC50 in the data set with MCF7 (setting [7]) came to 8.41 µg/mL (≈ 5.51 µM); in the data set on HaCaT (setting [8]) it was 0.971 µg/mL (≈ 0.636 µM). Moreover, the remaining at 0.75 h in data set [5] was determined as 98%. In data set [6], the remaining at 1 h was found to be 95%.
Take `c1ccc(-c2c3nc(c(-c4ccccc4)c4[nH]c(c(-c5ccccc5)c5nc(c(-c6ccccc6)c6[nH]c2c2ccccc62)-c2ccccc2-5)c2ccccc42)-c2ccccc2-3)cc1` [Ar4TBP]: the IC50 entry with MCF7 (mcf7) and with HaCaT (hacat) was “Not Active” in each case.
In the case of `O=C1OC2(c3ccccc31)c1cc(Br)c(O)c(Br)c1Oc1c2cc(Br)c(O)c1Br` [EOSIN], in data set [1], the result was Active.
Regarding PORFIMER SODIUM, the outcome in data set [1] was Active. In addition, the values for the IC50 in the data set with MCF7 (mcf7) and in the data set on HaCaT (hacat) were 1.224 µg/mL and 0.0787 µg/mL, respectively.

The record behind these values is ChEMBL document CHEMBL1152661, “Synthesis of tetraglucosyl- and tetrapolyamine-tetrabenzoporphyrin conjugates for an application in PDT” (Bioorg Med Chem, 2009).
